Measurements published in ChEMBL document CHEMBL1152900, “Synthesis and evaluation of the antioxidant and anti-inflammatory activity of novel coumarin-3-aminoamides and their alpha-lipoic acid adducts” (Eur J Med Chem, 2009).
Activity calls are given as the source filed them. The rule behind the calls is not given here.

Experiments:
[1] = Antioxidant activity against hydroxyl radical assessed as inhibition of formaldehyde production at 0.1 mM after 30 mins relative to DMSO; format: functional; parameters: scale not given: the % may be the effect or the level left
Outline: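 Hydroxyl radicals were generated with Fe3+, DMSO 33 mM and ascorbic acid 10 mM in 50 mM phosphate buffer, pH 7.4, with test compound at 0.1 mM final. Mixtures were incubated 30 min at 37 °C, stopped with CCl3COOH (17% w/v), and formaldehyde was read spectrophotometrically at 412. At least triplicate.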

[2] = Acute toxicity in rat assessed as survival up to 0.5 mmol/kg after 24 hrs; format: organism-based; conditions: in vivo, read-out: Activity
Outline: (§1)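 Rats were split into 5 groups of 6–8 animals each and injected with graded doses of 0.1–0.5 mmol/kg body weight. Animals were then scored for survival and examined macroscopically and at autopsy.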

[3] = system: Rattus norvegicus; assay: Acute toxicity in rat assessed as mortality up to 0.5 mmol/kg after 24 hrs by macroscopic analysis; format: organism-based; conditions: in vivo; outline: as §1
[4] = system: Rattus norvegicus; assay: Acute toxicity in rat assessed as mortality up to 0.5 mmol/kg after 24 hrs by autopsy; format: organism-based; conditions: in vivo; outline: as §1
[5] = system: Glycine max; assay: Inhibition of soybean lipoxygenase assessed as conversion of sodium linoleate to 13-hydroperoxylinoleic acid at 0.1 mM
Outline: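 Soybean lipoxygenase (enzyme solution 1/9 × 10^-4 w/v in saline) was incubated at room temperature with sodium linoleate 0.1 mM and test compounds in ethanol. Conversion to 13-hydroperoxylinoleic acid was followed at 234 nm and compared with a standard inhibitor. At least triplicate.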

[6] = system: Rattus norvegicus; assay: In vivo antiinflammatory activity in Fisher 344 rat assessed as inhibition of carrageenan-induced paw edema at 0.01 mmol/kg, ip administered simultaneously with carrageenan measured after 3.5 hrs; format: functional; conditions: Fisher 344, ip
Outline: (§2)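 Rats of both sexes (pregnant females excluded), bred in-house and fasted during the experiment; 6–15 per group, run twice. Test agents were suspended in water with a few drops of Tween 80 and given ip at the time of carrageenin injection. Rats were killed 3.5 h later. Injected minus uninjected paw weight gave % edema inhibition versus water-treated controls.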

[7] = Antioxidant activity assessed as reduction of DPPH activity at 0.1 mM after 20 mins; format: functional; parameters: scale not given: the % may be the effect or the level left
Outline: (§3)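 DPPH at 0.05 mM final in absolute ethanol was mixed with test compounds in ethanol at 0.1 or 0.5 mM final, with ethanol as the control. After 20 and 60 min at room temperature, absorbance was read at 517 nm. At least triplicate.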

[8] = Antioxidant activity assessed as reduction of DPPH activity at 0.1 mM after 60 mins; format: functional; parameters: scale not given: the % may be the effect or the level left; outline: as §3
[9] = Antioxidant activity assessed as reduction of DPPH activity at 0.5 mM after 20 mins; format: functional; parameters: scale not given: the % may be the effect or the level left; outline: as §3
[10] = Antioxidant activity assessed as reduction of DPPH activity at 0.5 mM after 60 mins; format: functional; parameters: scale not given: the % may be the effect or the level left; outline: as §3
[11] = system: Rattus norvegicus; assay: Antiinflammatory activity in Fisher 344 rat assessed as inhibition of carrageenan-induced paw edema at 0.01 mmol/kg, ip administered simultaneously with carrageenan measured after 3.5 hrs; format: functional; conditions: Fisher 344, ip; outline: as §2
[12] = system: Rattus norvegicus; assay: Antiinflammatory activity in Fisher 344 rat assessed as inhibition of carrageenan-induced paw edema at 0.001 mmol/kg, ip administered simultaneously with carrageenan measured after 3.5 hrs; format: functional; conditions: Fisher 344, ip

| SMILES | Activity [1] | survival at 24 h [2] | Activity [3] | Activity [4] | inhibition [5] | inhibition in vivo at 10 µmol/kg [6] | Activity [7] | Activity [8] | Activity [9] | Activity [10] | inhibition in vivo at 10 µmol/kg [11] | inhibition in vivo at 1 µmol/kg [12] |
| --- | --- | --- | --- | --- | --- | --- | --- | --- | --- | --- | --- | --- |
| Cc1ccc2oc(=O)c(C(=O)NCCCCCCCCN)c(O)c2c1 | 100% | 80% | Non-toxic | Non-toxic | 30% | 59% | 58% | 68% | 72% | 78% | – | – |
| Cc1ccc2oc(=O)c(C(=O)NCCCCCCCCNC(=O)CCCCC3CCSS3)c(O)c2c1 (stereo not given) | 100% | 80% | Non-toxic | Non-toxic | 8.3% | – | 69% | 65% | 89% | 87% | 73% | 60% |
| Cc1ccc2oc(=O)c(C(=O)NCCN)c(O)c2c1 | 100% | 80% | Non-toxic | Non-toxic | 14% | 59% | 48% | 59% | 70% | 65% | – | – |
| O=C(CCCCC1CCSS1)NCCCCCCCCNC(=O)c1c(O)c2ccccc2oc1=O (stereo not given) | inactive | 80% | Non-toxic | Non-toxic | 33% | 43% | 21% | 21% | 32% | 25% | – | – |
| O=C(O)CCCCC1CCSS1 (stereo not drawn) [LIPOIC ACID, ALPHA] | 38.6% | – | – | – | 29.1% | 29.6% | 20% | 27% | 5% | 7% | – | – |
| COc1ccc2c(c1)c(CC(=O)O)c(C)n2C(=O)c1ccc(Cl)cc1 [INDOMETHACIN] | – | – | – | – | – | 47% | – | – | – | – | – | – |
| Nc1ccccc1NC(=O)c1c(O)c2ccccc2oc1=O | inactive | 80% | Non-toxic | Non-toxic | 23% | 57% | 90% | 93% | 85% | 83% | – | – |
| NCCCCCCNC(=O)c1c(O)oc2ccccc2c1=O | 100% | 80% | Non-toxic | Non-toxic | 52% | 49% | 3% | 3% | 5% | 5% | – | – |
| Cc1ccc2oc(=O)c(C(=O)Nc3ccccc3N)c(O)c2c1 | 100% | 80% | Non-toxic | Non-toxic | 22% | 60% | 74% | 65% | 70% | 78% | – | – |
| Cc1c(C)c2c(c(C)c1O)CCC(C)(C(=O)O)O2 (stereo not given) | 88.2% | – | – | – | – | – | – | – | – | – | – | – |
| CCOC(=O)c1c(O)c2cc(C)ccc2oc1=O | 81% | 80% | Non-toxic | Non-toxic | 93% | 41% | 18% | 8% | 20% | 33% | – | – |
| NCCCCCCCCNC(=O)c1c(O)c2ccccc2oc1=O | inactive | 80% | Non-toxic | Non-toxic | inactive | 48% | 17% | 8% | 9% | 19% | – | – |
| CCOC(=O)c1c(O)oc2ccccc2c1=O | 91% | 80% | Non-toxic | Non-toxic | 93% | 63% | 15% | 27% | 20% | 13% | – | – |
| O=C(CCCCC1CCSS1)NCCCCCCNC(=O)c1c(O)c2ccccc2oc1=O (stereo not given) | 96% | 80% | Non-toxic | Non-toxic | 18% | – | 15% | 18% | 23% | 12% | 72% | 61% |
| NCCNC(=O)c1c(O)c2ccccc2oc1=O | 91% | 80% | Non-toxic | Non-toxic | 100% | 59% | 42% | 25% | inactive | inactive | – | – |
| CC(Cc1ccc(O)c(O)c1)C(C)Cc1ccc(O)c(O)c1 (stereo not given) | – | – | – | – | 84% | – | – | 83% | 97% | 98% | – | – |
